# Source: ChEMBL document CHEMBL4007456, “Heterocyclyl Tetracyclines. 1. 7-Trifluoromethyl-8-Pyrrolidinyltetracyclines: Potent, Broad Spectrum Antibacterial Agents with Enhanced Activity against Pseudomonas aeruginosa” (2017)
# How the values were obtained:
# Assay type in all cases: functional
# Staphylococcus aureus [1] = experiment: Antibacterial activity against gram-positive Staphylococcus aureus SA101 by CLSI method
# Summary of the method: (§1)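 Broth microdilution MIC per CLSI in cation-adjusted Mueller Hinton broth, prepared fresh and held at 4 °C. Defibrinated horse blood added where appropriate. Compounds serially diluted in sterile deionized water. Strains from ATCC unless otherwise noted. Runs accepted when comparator antibiotics fell within QC ranges for ATCC quality control strains.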
# Klebsiella pneumoniae [2] = experiment: Antibacterial activity against gram-negative Klebsiella pneumoniae KP457 harboring blacTX-M-15 extended spectrum beta-lactamase gene by CLSI method
# Summary of the method: (§2)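 CLSI broth microdilution MIC in fresh cation-adjusted Mueller Hinton broth, supplemented with defibrinated horse blood where appropriate. Compounds serially diluted in sterile deionized water. Runs accepted when comparator antibiotics against ATCC quality-control strains fell within recommended ranges.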
# Enterococcus faecalis [3] = experiment: Antibacterial activity against gram-positive Enterococcus faecalis EFs327 harboring tet(M) by CLSI method; summary of the method: as §2
# Staphylococcus aureus [4] = experiment: Antibacterial activity against gram-positive Staphylococcus aureus SA161 harboring tet(M) by CLSI method; summary of the method: as §2
# Escherichia coli [5] = experiment: Antibacterial activity against gram-negative Escherichia coli EC107 by CLSI method; summary of the method: as §1
# Enterococcus faecalis [6] = experiment: Antibacterial activity against gram-positive Enterococcus faecalis EF159 harboring tet(M) by CLSI method; summary of the method: as §2
# [7] = system: Stenotrophomonas maltophilia; experiment: Antibacterial activity against gram-negative Stenotrophomonas maltophilia SM256 by CLSI method; summary of the method: as §1
# Acinetobacter baumannii = experiment: Antibacterial activity against gram-negative Acinetobacter baumannii AB250 by CLSI method; summary of the method: as §1
# Escherichia coli [8] = experiment: Antibacterial activity against gram-negative Escherichia coli EC155 harboring tet(A) by CLSI method; summary of the method: as §2
# Streptococcus pneumoniae [9] = experiment: Antibacterial activity against gram-positive Streptococcus pneumoniae SP193 by CLSI method; summary of the method: as §1
# Klebsiella pneumoniae [10] = experiment: Antibacterial activity against gram-negative Klebsiella pneumoniae KP153 harboring tet(A) by CLSI method; summary of the method: as §2
# Proteus mirabilis [11] = experiment: Antibacterial activity against gram-negative Proteus mirabilis PM385 by CLSI method; summary of the method: as §1
# Enterobacter cloacae = experiment: Antibacterial activity against gram-negative Enterobacter cloacae EC1603 harboring tet(A) by CLSI method; summary of the method: as §2
# Klebsiella pneumoniae [12] = experiment: Antibacterial activity against gram-negative Klebsiella pneumoniae KP194 by CLSI method; summary of the method: as §1
# Pseudomonas aeruginosa [13] = experiment: Antibacterial activity against gram-negative Pseudomonas aeruginosa PA555 by CLSI method; summary of the method: as §1
# Pseudomonas aeruginosa [14] = experiment: Antibacterial activity against gram-negative Pseudomonas aeruginosa PA169 by CLSI method
# Summary of the method: (§3)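 Defibrinated horse blood added where appropriate. Compounds serially diluted in sterile deionized water. Strains from ATCC unless otherwise noted. Runs accepted when comparator antibiotics fell within QC ranges for ATCC quality control strains.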
# Proteus mirabilis [15] = experiment: Antibacterial activity against gram-negative Proteus mirabilis PM122 by CLSI method; summary of the method: as §3
# Streptococcus pneumoniae [16] = experiment: Antibacterial activity against gram-positive Streptococcus pneumoniae SP160 harboring tet(M) by CLSI method; summary of the method: as §2
# Burkholderia cenocepacia = experiment: Antibacterial activity against gram-negative Burkholderia cenocepacia BC240 by CLSI method; summary of the method: as §3
# Staphylococcus aureus [17] = experiment: Antibacterial activity against gram-positive Staphylococcus aureus SA158 harboring tet(K) by CLSI method; summary of the method: as §2
# Enterococcus faecium = experiment: Antibacterial activity against gram-positive Enterococcus faecium EFm404 harboring tet(M) by CLSI method; summary of the method: as §2
# Pseudomonas aeruginosa [18] = experiment: Antibacterial activity against Pseudomonas aeruginosa PA694 in CD-1 mouse model of thigh infection assessed as reduction in log10CFU per gram of thigh at 5 mg/kg, iv bid administered 2 to 12 hrs of post-infection measured after 24 hrs relative to untreated control
# Summary of the method: (§4)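 Groups of 5 female specific-pathogen-free CD-1 mice, 22 ± 2 g. Right thigh inoculated intramuscularly with 3-5 x 10^6 CFU/mouse of P. aeruginosa PA694 (UTI isolate). Dosed IV at 5, 15 or 40 mg/kg at 2 and 12 h post-infection. Thigh muscle harvested at 24 h post-infection, homogenized in PBS (pH 7.4), plated on Brain Heart Infusion agar + 0.5% charcoal. Log10 CFU per gram thigh compared with 24 h untreated control.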
# Pseudomonas aeruginosa [19] = experiment: Antibacterial activity against Pseudomonas aeruginosa PA694 in CD-1 mouse model of thigh infection assessed as reduction in log10CFU per gram of thigh at 15 mg/kg, iv bid administered 2 to 12 hrs of post-infection measured after 24 hrs relative to untreated control; summary of the method: as §4
# Pseudomonas aeruginosa [20] = experiment: Antibacterial activity against Pseudomonas aeruginosa PA694 in CD-1 mouse model of thigh infection assessed as reduction in log10CFU per gram of thigh at 40 mg/kg, iv bid administered 2 to 12 hrs of post-infection measured after 24 hrs relative to untreated control; summary of the method: as §4
# Pseudomonas aeruginosa [21] = experiment: Antibacterial activity against Pseudomonas aeruginosa PA694 in CD-1 mouse model of thigh infection administered as iv bid for 2 to 12 hrs of post-infection measured after 24 hrs
# Summary of the method: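 Female specific-pathogen-free CD-1 mice (22 ± 2 g), groups of 5, inoculated intramuscularly into right thigh with 3-5 x 10^6 CFU/mouse P. aeruginosa PA694 (UTI isolate). IV dosing at 5, 15 and 40 mg/kg at 2 and 12 h post-infection. Thigh muscle harvested at 24 h, homogenized in PBS pH 7.4, plated on Brain Heart Infusion agar + 0.5% charcoal; CFU/g thigh vs untreated controls; Mann-Whitney.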
structure (smiles),measurement,setting,value
CN(C)[C@@H]1C(O)=C(C(N)=O)C(=O)[C@@]2(O)C(O)=C3C(=O)c4c(O)cccc4[C@@](C)(O)[C@H]3C[C@@H]12 [TETRACYCLINE],MIC,Staphylococcus aureus [1],0.25 µg/mL
same,MIC,Klebsiella pneumoniae [2],8 µg/mL
same,MIC,Enterococcus faecalis [3],> 32 µg/mL
same,MIC,Staphylococcus aureus [4],> 32 µg/mL
same,MIC,Escherichia coli [5],1 µg/mL
same,MIC,Enterococcus faecalis [6],> 32 µg/mL
same,MIC,[7],16 µg/mL
same,MIC,Acinetobacter baumannii,> 32 µg/mL
same,MIC,Escherichia coli [8],> 32 µg/mL
same,MIC,Streptococcus pneumoniae [9],0.125 µg/mL
same,MIC,Klebsiella pneumoniae [10],> 32 µg/mL
same,MIC,Proteus mirabilis [11],> 32 µg/mL
same,MIC,Enterobacter cloacae,> 32 µg/mL
same,MIC,Klebsiella pneumoniae [12],16 µg/mL
same,MIC,Pseudomonas aeruginosa [13],> 32 µg/mL
CN1CCCCC1c1cc(O)c2c(c1Cl)C[C@H]1C[C@H]3[C@H](N(C)C)C(O)=C(C(N)=O)C(=O)[C@@]3(O)C(O)=C1C2=O (stereo partly drawn),MIC,Staphylococcus aureus [1],0.25 µg/mL
same,MIC,Pseudomonas aeruginosa [14],32 µg/mL
same,MIC,Proteus mirabilis [15],1 µg/mL
same,MIC,Staphylococcus aureus [4],4 µg/mL
same,MIC,Escherichia coli [5],0.125 µg/mL
same,MIC,Enterococcus faecalis [6],2 µg/mL
same,MIC,[7],1 µg/mL
same,MIC,Streptococcus pneumoniae [16],0.25 µg/mL
same,MIC,Acinetobacter baumannii,2 µg/mL
same,MIC,Escherichia coli [8],1 µg/mL
same,MIC,Streptococcus pneumoniae [9],≤ 0.0156 µg/mL
same,MIC,Klebsiella pneumoniae [10],1 µg/mL
same,MIC,Burkholderia cenocepacia,8 µg/mL
same,MIC,Klebsiella pneumoniae [12],16 µg/mL
same,MIC,Staphylococcus aureus [17],0.0313 µg/mL
CN(C)[C@@H]1C(O)=C(C(N)=O)C(=O)[C@@]2(O)C(O)=C3C(=O)c4c(O)cc(-c5ccncc5)c(Cl)c4C[C@H]3C[C@@H]12,MIC,Staphylococcus aureus [1],0.125 µg/mL
same,MIC,Pseudomonas aeruginosa [14],> 32 µg/mL
same,MIC,Proteus mirabilis [15],16 µg/mL
same,MIC,Staphylococcus aureus [4],0.5 µg/mL
same,MIC,Escherichia coli [5],2 µg/mL
same,MIC,Enterococcus faecalis [6],0.5 µg/mL
same,MIC,[7],2 µg/mL
same,MIC,Streptococcus pneumoniae [16],4 µg/mL
same,MIC,Acinetobacter baumannii,2 µg/mL
same,MIC,Escherichia coli [8],> 32 µg/mL
same,MIC,Streptococcus pneumoniae [9],0.25 µg/mL
same,MIC,Klebsiella pneumoniae [10],> 32 µg/mL
same,MIC,Burkholderia cenocepacia,8 µg/mL
same,MIC,Staphylococcus aureus [17],0.125 µg/mL
CN(C)[C@@H]1C(O)=C(C(N)=O)C(=O)[C@@]2(O)C(O)=C3C(=O)c4c(O)cc(C5CCCN5)c(OC(F)(F)F)c4C[C@H]3C[C@@H]12 (stereo partly drawn),MIC,Staphylococcus aureus [1],0.125 µg/mL
same,MIC,Klebsiella pneumoniae [2],0.25 µg/mL
same,MIC,Enterococcus faecalis [3],1 µg/mL
same,MIC,Staphylococcus aureus [4],2 µg/mL
same,MIC,Escherichia coli [5],≤ 0.0156 µg/mL
same,MIC,[7],2 µg/mL
same,MIC,Streptococcus pneumoniae [16],≤ 0.0156 µg/mL
same,MIC,Acinetobacter baumannii,2 µg/mL
same,MIC,Escherichia coli [8],8 µg/mL
same,MIC,Proteus mirabilis [11],1 µg/mL
same,MIC,Enterobacter cloacae,16 µg/mL
same,MIC,Burkholderia cenocepacia,8 µg/mL
same,MIC,Staphylococcus aureus [17],≤ 0.0156 µg/mL
same,MIC,Pseudomonas aeruginosa [13],8 µg/mL
same,MIC,Enterococcus faecium,0.125 µg/mL
C[C@@H](O)[C@H]1C(=O)N2C(C(=O)O)=C(S[C@@H]3CN[C@H](C(=O)N(C)C)C3)[C@H](C)[C@H]12 [MEROPENEM],Activity,Pseudomonas aeruginosa [18],2.9 deltalog10CFU
same,Activity,Pseudomonas aeruginosa [19],4.2 deltalog10CFU
same,Activity,Pseudomonas aeruginosa [20],4.9 deltalog10CFU
same,MIC,Pseudomonas aeruginosa [21],0.125 µg/mL
CN(C)[C@@H]1C(O)=C(C(N)=O)C(=O)[C@@]2(O)C(O)=C3C(=O)c4c(O)cc([C@@H]5CCCN5)c(F)c4C[C@H]3C[C@@H]12,MIC,Staphylococcus aureus [1],0.5 µg/mL
same,MIC,Klebsiella pneumoniae [2],0.5 µg/mL
same,MIC,Enterococcus faecalis [3],32 µg/mL
same,MIC,Staphylococcus aureus [4],> 32 µg/mL
same,MIC,Escherichia coli [5],0.125 µg/mL
same,MIC,[7],8 µg/mL
same,MIC,Streptococcus pneumoniae [16],1 µg/mL
same,MIC,Acinetobacter baumannii,32 µg/mL
same,MIC,Escherichia coli [8],16 µg/mL
same,MIC,Proteus mirabilis [11],0.25 µg/mL
same,MIC,Enterobacter cloacae,32 µg/mL
same,MIC,Burkholderia cenocepacia,> 32 µg/mL
same,MIC,Staphylococcus aureus [17],0.125 µg/mL
same,MIC,Pseudomonas aeruginosa [13],8 µg/mL
same,MIC,Enterococcus faecium,4 µg/mL
